Compound activity as filed in PubChem.
T cruzi repl: blocks replication of Trypanosoma cruzi | inhibition, % (test concentration not listed) | AID 1885 | T. cruzi beta-gal in NIH3T3, luminescence, 90 h | 300,000 tested, 1.4% active;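 active = mean inhibition across valid replicates above about 55%, limit read from the data; inconclusive = mean below that limit but half or more replicates reach it; inactive = mean below it, under half of replicates reach it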;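 also: signal also drops with host cell toxicity which is not excluded here; higher percent means less beta-gal luminescence so fewer parasites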
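Assay system: NIH/3T3 fibroblasts plus reporter T. cruzi. Amount: NIH/3T3 cells, 5,000 per well. Buffer or medium: DMEM, 2% fetal bovine serum. Doses: compound pinned at 50 nL/well, DMSO. Schedule: ≥90 h infection period, 3 h prior cell attachment. Signal: luminescent β-galactosidase signal after 60 min lysis. Read-out: parasite load inhibition, %.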
HSF1 activator: increases HSF-1 driven luciferase reporter signal | NIH3T3-HGL HSF-1 luciferase reporter, MG132, 8 h; 100% = twice DMSO control signal | activation, % at 9 µM | 300,000 tested, 1.7% active | AID 504408;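 active = mean replicate activation of at least 50% with a set share of replicates each reaching 50%; inconclusive = only one of those two conditions met; inactive = mean below 50% and too few replicates reaching it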
Calb FLC: affects C. albicans growth with fluconazole | C. albicans CaCi-2 + fluconazole, Alamar Blue growth, 48 h | growth inhibition, % (concentration not given with the values) | 300,000 tested, 0.57% active;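 active = growth inhibition above about 58% in most replicates, limit read from the data, passing the limit was not always enough; inconclusive = exactly half the replicates above a set limit; inactive = most replicates below a set limit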;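 also: all wells also contain fluconazole at 8 µg/ml as a sub-toxic cotreatment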
HSF1 inhib: HSF1 inhibition; 300,000 tested, 0.77% active; AID 2098; activity change, negative = inhibition, % at 7.5 µM (by protocol); NIH3T3-HGL HSE-luciferase, MG132-induced, luminescence 8 h; stronger effect = lower value;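 active = more than half of replicate wells show activity change below -50%, luminescence cut by over half; inconclusive = some wells, but at most half, below -50%; inactive = no replicate well below -50%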;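 also: luciferase reports HSF-1 transcriptional activity via heat shock element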
HIF act: HIF pathway transcriptional activation. 300,000 tested, 0.32% active. activation, % at 7.5 µM (by protocol). AID 1910. U2OS HRE-luciferase reporter, luminescence; normalized: DMSO 0%, desferrioxamine 100%;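 active = mean activation of at least 10% of the iron chelator positive control signal, with at least half of replicates also reaching 10%; inconclusive = mean and replicate majority disagree about reaching 10%; inactive = mean and most replicates under 10%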
Numbers stand for hits; i = inactive; ? = inconclusive. Most compounds without a hit are left out; they make up all but 4.4% or so of the library.

SMILES	T cruzi repl	HSF1 activator	Calb FLC	HSF1 inhib	HIF act
O=C1c2cccc3c([N+](=O)[O-])ccc(c23)C(=O)N1O	i	51.8	i	i	i
CC(NC(=O)c1ccncc1)c1ccc(Br)cc1 (stereo not drawn)	i	i	i	i	i
COc1ccccc1NC(=O)Cn1c(=O)c(N(C)C)c(N)n(C)c1=O	i	i	i	-71	i
COC(=O)c1ccc(-c2noc(CN(Cc3ccncc3)CC3CCCO3)n2)cc1 (stereo not drawn)	57	i	i	i	i
COc1ccccc1N1CC(C)C(=O)NC1=S (stereo not drawn)	i	i	i	-56	i
O=c1oc(Nc2cccc(Cl)c2)nc2ccccc12	i	67	i	i	i
Cc1ccc(CSCC(=O)N2CCN(c3ccc(F)cc3)CC2)cc1	57	i	i	i	i
Cc1ccc(Nc2cc(C)c3c(O)cccc3n2)cc1C	66.4	i	i	-56.0	i
O=c1[nH]c(Sc2ccc([N+](=O)[O-])cc2[N+](=O)[O-])nc2ccccc12	60.9	i	i	i	i
O=C(O/N=C1\CCS(=O)(=O)c2sccc21)C1CC1	i	i	i	i	i
CC1CCC(C(C)C)C(OC(=O)Cn2c(-c3ccc(Cl)cc3)[n+](C)c3ccccc32)C1 (stereo not drawn)	i	i	i	i	i
CCOC(=O)c1csc(Nc2nc3ccc(F)cc3s2)n1	?	i	i	i	i
CN(C)S(=O)(=O)c1ccc(C(=O)NCc2nnc(SCC(=O)c3ccccc3)o2)cc1	i	i	i	i	i
CCOP(=O)(OCC)C(Nc1ccc(OC)cc1)c1ccco1 (stereo not drawn)	i	i	?	i	i
Cc1ccc(Nc2c(-c3ccccn3)nc3ccc(C)cn23)cc1	i	i	?	i	122
COc1cccc(Nc2nc(N)nc(CCl)n2)c1	69	i	i	i	i
Cn1c2ccccc2c(=O)c2c(=O)n(Cc3ccco3)c(-c3ccc(Cl)cc3Cl)nc21	64	i	i	i	i
CCOC(=O)CNC(c1ccccc1)c1cc(Br)ccc1NC(=O)CCN1CCOCC1 (stereo not drawn)	?	63	111	i	i
O=C(Nc1ccc([N+](=O)[O-])cc1)c1cccc(S(=O)(=O)Nc2ccccn2)c1	i	i	i	i	i
COc1cccc(-c2ccc(NC(=O)C3CCCN(CCCn4nc(C)cc4C)C3)cc2)c1 (stereo not drawn)	i	i	i	i	i
COc1ccc(NC(=S)NC(NC(=O)/C=C/c2ccccc2)C(Cl)(Cl)Cl)cc1 (stereo not drawn)	i	i	i	i	i
O=C(NCCc1c[nH]c2ccccc12)/C(=C\c1cccnc1)NC(=O)c1ccccc1Br	i	i	i	i	i
Cn1c(CCCOc2ccc(Cl)cc2Cl)nnc1SCC(=O)Nc1ccc(F)c(Cl)c1	i	i	i	i	i
COc1ccc(C(CC(=O)Nc2ccccc2OC)n2cccc2)cc1 (stereo not drawn)	i	i	i	i	152
COc1ccc(/C=N/OCC(=O)Nc2nc3ccccc3s2)cc1	i	?	108	i	i
SMILES	T cruzi repl	HSF1 activator	Calb FLC	HSF1 inhib	HIF act
Cc1ccc(NC(=O)COc2cccnc2[N+](=O)[O-])cc1S(=O)(=O)N1CCOCC1	i	i	i	i	i
Clc1ccc(-c2nnc(Sc3nc4ccccc4o3)c3ccccc23)cc1	i	i	i	i	i
COc1cccc(OC)c1OCCCNC1CCCC1	i	i	i	i	i
COc1ccc(NC(=O)C2CCOC(C)(C)C2)cc1 (stereo not drawn)	i	i	i	i	i
COc1cc2c(c3oc(=O)cc(CC(=O)O)c13)CCC(C)(C)O2	i	i	i	i	i
CCCN1CCC(NCc2cn(C)nc2-c2ccc(Oc3ccccc3)cc2)CC1	i	i	i	i	i
Nc1nc2n(c1C(=O)c1ccccc1)CCC2	i	i	i	-70	i
CC(C)C(=O)NC(c1ccccc1)c1cc([N+](=O)[O-])c2cccnc2c1O (stereo not drawn)	i	i	i	i	i
c1ccc(CNc2nc(-c3ccccn3)nc3ccccc23)cc1	i	i	i	i	i
O=C(NCC1CC1)c1ccc2c3n(nc2c1)-c1ccccc1CO3	i	58	i	i	i
COc1ncnc(OC)c1S(=O)(=O)NCc1ccccc1	i	i	i	i	i
Cc1sc(NC(=O)c2sc3nc4c(C)cccc4cc3c2N)c(C#N)c1C	i	i	i	i	i
COc1ccccc1CN1CCN(Cc2nc(Cc3ccccc3)no2)CC1	63.3	i	i	i	i
